From ChEMBL document CHEMBL3758100, “4H-Chromene-based anticancer agents towards multi-drug resistant HL60/MX2 human leukemia: SAR at the 4th and 6th positions” (Bioorg Med Chem, 2016)

What was measured:
[1] = Cytotoxicity against human HL60/MX2 cells assessed as cell growth inhibition after 48 hrs by cell titer blue cell viability assay; assay type: functional, cell-based; details: HL60/MX2, 48 h
Method in brief: (§1)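 HL60 or HL60/MX2 cells kept in RPMI 1640 with 10% FBS and 1% penicillin–streptomycin at 37 °C, 5% CO2. Seeded at 1 × 10^4 cells/well and exposed to serial dilutions (1% DMSO final; 1% DMSO medium as control) in triplicate for 48 h. Viability read by CellTiter-Blue. IC50 fitted with a dose–response model; at least three biological repeats on different days; mean ± SD.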

HL-60 = test: Selectivity ratio of IC50 for human HL60/MX2 cells to IC50 for human HL60 cells; assay type: functional
Method in brief: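 Ratio of IC50 in HL60/MX2 over HL60, both from the 48 h CellTiter-Blue growth-inhibition assay. IC50s are means of at least three biological repeats. Two-tailed Student t test between the two cell lines.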

[2] = Cytotoxicity against human HL60 cells assessed as cell growth inhibition after 48 hrs by cell titer blue cell viability assay; assay type: functional, cell-based; details: HL-60, 48 h; method in brief: as §1

Row | Structure (SMILES) | IC50 [1] [µM] | Ratio IC50 (HL-60) | IC50 [2] [µM]
1 | C#CCOC(=O)CC1C(C(=O)OCC#C)=C(N)Oc2ccc(-c3cc(OC)cc(OC)c3)cc21 (configuration not stated) | 0.86 | 0.74 | 1.16
2 | C#CCOC(=O)CC1C(C(=O)OCC#C)=C(N)Oc2ccc(-c3cccc(N)c3)cc21 (configuration not stated) | 0.54 | – | 1.73
3 | C#CCOC(=O)C1=C(N)Oc2ccc(-c3cc(OC)cc(OC)c3)cc2C1CC(=O)CCC (configuration not stated) | 5.4 | 0.78 | 6.9
4 | C#CCOC(=O)C1=C(N)Oc2ccc(-c3cc(OC)cc(OC)c3)cc2C1CC(O)CCC (configuration not stated) | 35.8 | 0.77 | 46.6
5 | CCCC(=O)CC1C(C(=O)OCC)=C(N)Oc2ccc(-c3cc(OC)cc(OC)c3)cc21 (configuration not stated) | 11.7 | 0.43 | 27.3
6 | C#CCOC(=O)C1=C(N)Oc2ccc(-c3cc(OC)cc(OC)c3)cc2C1CC(=O)c1ccccc1 (configuration not stated) | 5.9 | 0.81 | 7.3
7 | CCOC(=O)C1=C(N)Oc2ccc(-c3cc(OC)cc(OC)c3)cc2C1CC(=O)c1ccccc1 (configuration not stated) | 41 | 0.38 | 109
8 | C#CCOC(=O)CC1C(C(=O)OCC#C)=C(N)Oc2cc3c(cc21)-c1cc(OC)cc(OC)c1CO3 (configuration not stated) | 7.4 | 0.18 | 41.9
9 | C#CCOC(=O)CC1C(C(=O)OCC#C)=C(N)Oc2cc(C)c(-c3cccc(N)c3)c(C)c21 (configuration not stated) | 82.2 | 1.63 | 50.5
10 | C#CCOC(=O)C1=C(N)Oc2ccc(-c3cc(OC)cc(OC)c3)cc2C1CC(O)c1ccccc1 (configuration not stated) | 54 | 0.54 | 100
11 | CCOC(=O)CC1C(C(=O)OCC)=C(N)Oc2ccc(-c3cc(OC)cc(OC)c3)cc21 (configuration not stated) | 1.7 | 0.32 | 5.4
